Shown are actives, neighbours in structure and some others; about 12% of the full set was active somewhere.
ROMK primary – modulates human ROMK potassium channel activity; 2% of 130,000 active; B-score at 10 µM; Tet-inducible ROMK, thallium flux fluorescence; actives lie on both sides; AID 1918; P48048;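 active = signal ratio slope over the read window, or its plate-corrected B-score, at least 3 SD from the plate mean, either direction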;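 also: B-score of the F/F0 ratio slope over 7 to 12 s after thallium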
Diaph inh CS – inhibits diaphorase or chemically oxidizes, flagging diaphorase assay artifacts; diaphorase resazurin-to-resorufin fluorescence, NADH, 16 min; bacterial (C. kluyveri) enzyme, not human; inhibition, % at 20 µM; 0.69% of 190,000 active;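 active = primary screen inhibition at 20 µM above a set limit, cut at about 50% in these data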;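 also: plate controls were DMSO with full reaction for no effect and wells lacking NADH for full effect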
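Assay system: diaphorase enzyme from Clostridium kluyveri. Quantity: enzyme working solution with 0.14 U/mL diaphorase. Schedule: reaction incubation of 16 min at room temperature. Technique: resorufin fluorescence, excitation 544 nm, emission 590 nm. Controls: No-NADH positive control and DMSO neutral control.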
WT yeast gro inh – growth inhibition of WT yeast, mitochondrial fusion screen; mitochondrial fusion phenotypic screen, WT strain; inhibition, % at 10 µM; 2.1% of 190,000 active; AID 1362; in the data active = inhibition above about 58%; tested in S. cerevisiae
Diaphorase act – diaphorase activation or chemical reduction counter-screen; Diaphorase/resazurin coupled assay, resorufin fluorescence, 16 min; active compounds read high; 1 = vehicle wells, 0 = NADH-free wells; activation factor at 20 µM; 0.005% of 190,000 active; AID 1229;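 active = diaphorase activity raised at least twofold by the compound at 20 µM; inactive = activation factor below 2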
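System – purified diaphorase enzyme from Clostridium kluyveri · Input – enzyme 0.07 U/mL final · Also added – final NADH 0.114 mM, resazurin 0.1 mM · Measured by – fluorescence of resorufin, 544 nm excitation, 590 nm emission · Timing – 16 min enzyme reaction, ambient temperature · Measure – resorufin increase flagging diaphorase activators or reducers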
KCC2 mod – modulates chloride dependent transport by human KCC2; Q9H2X9; KCC2 cells, thallium flux FluoZin-2 fluorescence; B-score of Tl+ flux slope (higher = more flux/activation; lower = inhibition) at 10 µM; 2.2% of 190,000 active; AID 1456;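 active = thallium flux slope and its plate-corrected score both differing from the plate sample mean at a set confidence after two filtering rounds, in either direction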;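 also: slope of fluorescence scaled to starting intensity during 10 to 20 s after thallium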
Target sequence (Q9H2X9 whole entry, looked up): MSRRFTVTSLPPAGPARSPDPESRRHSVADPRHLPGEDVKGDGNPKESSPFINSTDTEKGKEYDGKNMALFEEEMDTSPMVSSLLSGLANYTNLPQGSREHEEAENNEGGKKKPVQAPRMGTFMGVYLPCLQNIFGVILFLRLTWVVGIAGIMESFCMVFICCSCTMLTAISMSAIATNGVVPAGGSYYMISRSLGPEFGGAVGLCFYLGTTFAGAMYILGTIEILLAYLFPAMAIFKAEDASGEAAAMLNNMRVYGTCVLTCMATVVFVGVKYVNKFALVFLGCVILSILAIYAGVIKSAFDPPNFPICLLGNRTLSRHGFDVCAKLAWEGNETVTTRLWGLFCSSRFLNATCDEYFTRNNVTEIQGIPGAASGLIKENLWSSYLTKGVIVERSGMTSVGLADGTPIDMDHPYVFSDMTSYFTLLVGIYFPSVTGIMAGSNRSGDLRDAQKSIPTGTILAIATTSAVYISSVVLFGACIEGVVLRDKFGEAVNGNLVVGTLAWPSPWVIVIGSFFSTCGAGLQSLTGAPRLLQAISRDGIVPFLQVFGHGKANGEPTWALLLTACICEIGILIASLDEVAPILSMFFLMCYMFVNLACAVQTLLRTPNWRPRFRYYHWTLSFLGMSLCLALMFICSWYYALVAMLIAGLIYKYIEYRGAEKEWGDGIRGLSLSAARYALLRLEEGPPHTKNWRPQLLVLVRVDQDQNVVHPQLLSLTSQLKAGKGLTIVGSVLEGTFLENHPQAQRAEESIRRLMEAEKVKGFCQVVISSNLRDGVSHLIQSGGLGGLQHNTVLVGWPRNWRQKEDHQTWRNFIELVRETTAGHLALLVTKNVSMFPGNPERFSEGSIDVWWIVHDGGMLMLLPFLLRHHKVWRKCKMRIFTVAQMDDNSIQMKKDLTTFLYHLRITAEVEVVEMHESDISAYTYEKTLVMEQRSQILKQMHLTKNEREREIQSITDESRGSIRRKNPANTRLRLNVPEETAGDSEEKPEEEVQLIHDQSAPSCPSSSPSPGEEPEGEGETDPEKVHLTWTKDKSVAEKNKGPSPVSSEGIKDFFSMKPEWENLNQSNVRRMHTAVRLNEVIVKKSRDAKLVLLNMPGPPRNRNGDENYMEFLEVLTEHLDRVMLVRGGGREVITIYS
Lmaj promast – reduces viability of Leishmania major promastigotes. inhibition, % at 10 µM. AID 1063. resazurin fluorescence viability. 9% of 200,000 active; in the data active = inhibition above about 50%;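 also: promastigotes grown with compound for 44 hours at 28 °C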
Numbers without * were called inactive; i = inactive; . = not tested or not shown.

SMILES | ROMK primary | Diaph inh CS | WT yeast gro inh | Diaphorase act | KCC2 mod | Lmaj promast
Brc1ccc(OCCOCCN2CCOCC2)cc1 | . | 7 | 10 | 0.9 | . | 90*
O=c1cc2c(nn1Cc1ccccc1Cl)-c1ccccc1CC2 | -1.7 | 27 | 69* | 0.7 | . | 2
Cc1cccc(N2CCN(C(=O)C3CCN(S(=O)(=O)N4CCOCC4)CC3)CC2C)c1 (stereo not drawn) | -0.22 | 3 | -12 | 1 | -1.4 | 19
COc1cccc(CN(C)C(=O)c2cccc(OC3CCN(C4CCCC4)CC3)c2)c1 | -0.69 | 12 | 3 | 0.9 | 0.045 | 63*
CNC(=O)NC(=O)C(C)OC(=O)c1cc2c(s1)CCCCC2 (stereo not drawn) | . | 11 | -4 | 0.9 | -0.72 | -5
COc1ccc(-c2cc(C(F)F)n3ncc(C(=O)N4CCCCC4)c3n2)cc1 | . | 2 | 1 | 1 | 0.0093 | 100*
COc1ccc(C(=O)NC(=S)Nc2ccc3oc(=O)ccc3c2)cc1OC | 1.3 | 9 | 1 | 0.9 | 0.24 | -5
O=C(Oc1cccc2cccnc12)c1ccc(N2C(=O)C3C4CCC(C4)C3C2=O)cc1 (stereo not drawn) | 0.72 | 28 | -13 | 0.7 | -0.24 | 99*
O=C(NCCc1c[nH]c2ccccc12)C1CCN(c2nnc(N3CCCC3=O)s2)CC1 | . | 1 | 17 | 1 | . | 84*
Cc1cc2c(N=NC(=O)CCc3ccccc3)c(O)[nH]c2cc1Br | 0.29 | -2 | 14 | 1 | 3 | -10
Cc1cccc(C(=O)n2c(=S)nc3ccccn32)c1 | 1.3 | 9 | 13 | 0.9 | -0.21 | 44
CCOC(=O)C1(CC2CC2)CCN(Cc2cn[nH]c2-c2ccccc2)CC1 | -0.68 | 0 | -15 | 1 | -0.13 | 6
Cc1ccc(S(=O)(=O)N(C)CC(=O)N2CCCc3ccccc32)cc1 | . | 14 | 0 | 0.9 | 1 | 1
Cc1c2ccccc2nc2c(F)c(NCCO)c(F)c(F)c12 | . | 53* | 2 | 0.5 | i | 46
Cc1onc(-c2c(F)cccc2Cl)c1C(=O)OCC(=O)NC1CC1 | 0.01 | 12 | 3 | 0.9 | -0.21 | -10
CCC(=O)n1nc(-c2ccc(Cl)cc2)nc1NCc1ccccc1 | . | 20 | -10 | 0.8 | 0.53 | -1
O=C(CCl)Nc1ccc(N2CCCCCC2)cc1 | -0.9 | 8 | -3 | 0.9 | -1.6 | 99*
COc1cc2nc(SCC(=O)c3ccc(Br)cc3)n3nc(C)nc3c2cc1OC | -0.025 | 12 | -20 | 0.9 | -0.89 | 1
c1ccc(C2=Nn3c(nnc3-c3ccco3)SC2)cc1 | 0.23 | 73* | 14 | 0.3 | -0.72 | 7
CCCCCn1c(=O)c2ccccc2n2c(CCl)nnc12 | -1 | -1 | -16 | 1 | -0.66 | 87*
CCCCCCCCCC(=O)Nc1cccnc1 | . | 21 | 32 | 0.8 | . | -9
COc1ccccc1/C=C/C(=O)c1ccc(NC(C)=O)cc1 | -0.24 | 23 | 23 | 0.8 | -0.89 | 100*
C=CCNCCOCCOc1ccccc1-c1ccccc1 | -1.8 | -20 | -11 | 1.2 | 1.2 | 95*
Cc1cc(C)nc(N/N=C/c2ccccc2OCc2ccc([N+](=O)[O-])cc2)n1 | -0.03 | 18 | 15 | 0.8 | -0.11 | 7
O=C(CCCN1CCC(c2ccccc2)C1)c1ccc2c(c1)OCCO2 (stereo not drawn) | . | 11 | 14 | 0.9 | -1.2 | 95*
Nn1c(SCC(=O)NCCC2=CCCCC2)nnc1C(F)(F)F | 0.62 | 8 | 7 | 0.9 | -0.32 | -2
CC(C)CN1CCN(C2CCN(C(C)C)CC2)C(CCO)C1 (stereo not drawn) | 1.5 | 14 | 4 | 0.9 | 0.79 | -1
COc1ccc2c(N)c(C(=O)NN)[nH]c2c1 | 1.5 | . | . | . | -0.0033 | .
